In ChEMBL document CHEMBL1122757, “Angiotensin II: dependence of hormone affinity on the electronegativity of a single side chain” (1984):
Square brackets hold non-standard residues; d marks the D form. Peptide text beside a SMILES is read from it. Sar = CNCC(=O)O

Key:
Oryctolagus cuniculus [1] = organism: Oryctolagus cuniculus; experiment: In vitro biological activity on rabbit aorta strip.; type: functional
How it was run: (§1)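 Isolated rabbit aorta strips under 2 g tension, adjusted during a 60–90-min equilibration, with bath fluid changed every 10–15 min. Peptides added to the tissue bath, concentrations stated as final bath concentrations. Contractile responses recorded with force-displacement transducers.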

[2] = molecular target: T1, Type-1 angiotensin II receptor (Bos taurus) (UniProt P25104); experiment: Displacement of [3H]AT from angiotensin II receptor in bovine adrenocortical membranes; type: cell membranes
T1 sequence (whole entry): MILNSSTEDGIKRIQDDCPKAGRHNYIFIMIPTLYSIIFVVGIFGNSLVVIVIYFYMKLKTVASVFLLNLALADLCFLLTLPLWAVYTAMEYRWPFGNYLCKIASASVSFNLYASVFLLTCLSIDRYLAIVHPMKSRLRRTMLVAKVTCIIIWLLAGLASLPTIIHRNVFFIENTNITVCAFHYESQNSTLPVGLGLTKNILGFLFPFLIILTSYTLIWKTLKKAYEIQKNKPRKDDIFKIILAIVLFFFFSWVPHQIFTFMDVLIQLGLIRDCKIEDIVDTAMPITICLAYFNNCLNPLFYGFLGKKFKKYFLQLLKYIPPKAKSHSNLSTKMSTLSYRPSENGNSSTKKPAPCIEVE
How it was run: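 Bovine adrenal glands taken fresh at slaughter, kept in ice-cold saline and dissected; purified adrenal microsomal membranes (~50-100 μg protein) in 100 μL assay buffer with [Sar1,(3',5'-3H2-4'-NH2)Phe4]AT at 5 × 10^-9 M. Competitor 10^-9 to 10^-4 M. Triplicate, 20 °C, 15 min. Filtration on nitrocellulose, scintillation counting. Nonspecific binding with 10^-4 M unlabeled AT. Specific binding as B/BO. At least nine independent experiments; RA given relative to standard.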

Rattus norvegicus [3] = experiment: In vivo biological activity on the blood pressure of the anesthetized rat.; type: functional
Rattus norvegicus [4] = experiment: In vivo biological activity on the blood pressure of the anesthetized rat; type: functional
Oryctolagus cuniculus [5] = organism: Oryctolagus cuniculus; experiment: In vitro biological activity on rabbit aorta strip; type: functional; how it was run: as §1

| SMILES | Activity [2] | Activity (Oryctolagus cuniculus [1]) | Activity (Rattus norvegicus [3]) | other results |
| --- | --- | --- | --- | --- |
| CNCC(=O)N[C@@H](CCCN=C(N)N)C(=O)N[C@H](C(=O)N[C@@H](Cc1ccc(S)cc1)C(=O)N[C@H](C(=O)N[C@@H](Cc1c[nH]cn1)C(=O)N1CCC[C@H]1C(=O)N[C@@H](Cc1ccccc1)C(=O)O)C(C)C)C(C)C | – | 0.9% | – | – |
| CNCC(=O)N[C@@H](CCCN=C(N)N)C(=O)N[C@H](C(=O)N[C@@H](Cc1ccc(N)cc1)C(=O)N[C@H](C(=O)N[C@@H](Cc1c[nH]cn1)C(=O)N1CCC[C@H]1C(=O)N[C@@H](Cc1ccccc1)C(=O)O)C(C)C)C(C)C | – | 15% | 14% | – |
| CNCC(=O)N[C@@H](CCCN=C(N)N)C(=O)N[C@H](C(=O)N[C@@H](Cc1cc(I)c(N)c(I)c1)C(=O)N[C@H](C(=O)N[C@@H](Cc1c[nH]cn1)C(=O)N1CCC[C@H]1C(=O)N[C@@H](Cc1ccccc1)C(=O)O)C(C)C)C(C)C | – | 2.7% | 5.3% | – |
| CNCC(=O)N[C@@H](CCCN=C(N)N)C(=O)N[C@H](C(=O)N[C@@H](Cc1ccc(O)c([N+](=O)[O-])c1)C(=O)N[C@H](C(=O)N[C@@H](Cc1c[nH]cn1)C(=O)N1CCC[C@H]1C(=O)N[C@@H](Cc1ccccc1)C(=O)O)C(C)C)C(C)C | – | 38% | 16% | – |
| CNCC(=O)N[C@@H](CCCN=C(N)N)C(=O)N[C@H](C(=O)N[C@@H](Cc1ccc([N+](=O)[O-])cc1)C(=O)N[C@H](C(=O)N[C@@H](Cc1c[nH]cn1)C(=O)N1CCC[C@H]1C(=O)N[C@@H](Cc1ccccc1)C(=O)O)C(C)C)C(C)C | – | 0% | 0.2% | – |
| CNCC(=O)N[C@@H](CCCN=C(N)N)C(=O)N[C@H](C(=O)N[C@@H](Cc1ccc(N=[N+]=[N-])cc1)C(=O)N[C@H](C(=O)N[C@@H](Cc1c[nH]cn1)C(=O)N1CCC[C@H]1C(=O)N[C@@H](Cc1ccccc1)C(=O)O)C(C)C)C(C)C | – | 0.3% | – | – |
| CNCC(=O)N[C@@H](CCCN=C(N)N)C(=O)N[C@H](C(=O)N[C@@H](Cc1ccc(S(N)(=O)=O)cc1)C(=O)N[C@H](C(=O)N[C@@H](Cc1c[nH]cn1)C(=O)N1CCC[C@H]1C(=O)N[C@@H](Cc1ccccc1)C(=O)O)C(C)C)C(C)C | – | 3.2% | 0.9% | – |
| CNCC(=O)N[C@@H](CCCN=C(N)N)C(=O)N[C@H](C(=O)N[C@@H](Cc1cc(Cl)c(O)c(Cl)c1)C(=O)N[C@H](C(=O)N[C@@H](Cc1c[nH]cn1)C(=O)N1CCC[C@H]1C(=O)N[C@@H](Cc1ccccc1)C(=O)O)C(C)C)C(C)C | – | 22% | 19% | – |
| CNCC(=O)N[C@@H](CCCN=C(N)N)C(=O)N[C@H](C(=O)N[C@@H](Cc1ccc(S(=O)(=O)O)cc1)C(=O)N[C@H](C(=O)N[C@@H](Cc1c[nH]cn1)C(=O)N1CCC[C@H]1C(=O)N[C@@H](Cc1ccccc1)C(=O)O)C(C)C)C(C)C | – | 0% | 0% | – |
| CNCC(=O)N[C@@H](CCCN=C(N)N)C(=O)N[C@H](C(=O)N[C@@H](Cc1ccc(O)c(Cl)c1)C(=O)N[C@H](C(=O)N[C@@H](Cc1c[nH]cn1)C(=O)N1CCC[C@H]1C(=O)N[C@@H](Cc1ccccc1)C(=O)O)C(C)C)C(C)C | – | 103% | 82% | – |
| CNCC(=O)N[C@@H](CCCN=C(N)N)C(=O)N[C@H](C(=O)N[C@@H](Cc1ccc(O)c(N)c1)C(=O)N[C@H](C(=O)N[C@@H](Cc1c[nH]cn1)C(=O)N1CCC[C@H]1C(=O)N[C@@H](Cc1ccccc1)C(=O)O)C(C)C)C(C)C | – | 120% | 184% | – |
| CNCC(=O)N[C@@H](CCCN=C(N)N)C(=O)N[C@H](C(=O)N[C@@H](Cc1ccc(O)c(N=[N+]=[N-])c1)C(=O)N[C@H](C(=O)N[C@@H](Cc1c[nH]cn1)C(=O)N1CCC[C@H]1C(=O)N[C@@H](Cc1ccccc1)C(=O)O)C(C)C)C(C)C | – | 63% | 63% | – |
| CNCC(=O)N[C@@H](CCCN=C(N)N)C(=O)N[C@H](C(=O)N[C@@H](Cc1ccc(O)cc1)C(=O)N[C@H](C(=O)N[C@@H](Cc1c[nH]cn1)C(=O)N1CCC[C@H]1C(=O)N[C@@H](Cc1ccccc1)C(=O)O)C(C)C)C(C)C (H-[Sar]RVYVHPF-OH) | – | 100% | 100% | – |
| CNCC(=O)N[C@@H](CCCN=C(N)N)C(=O)N[C@H](C(=O)N[C@@H](Cc1cc([N+](=O)[O-])c(O)c([N+](=O)[O-])c1)C(=O)N[C@H](C(=O)N[C@@H](Cc1c[nH]cn1)C(=O)N1CCC[C@H]1C(=O)N[C@@H](Cc1ccccc1)C(=O)O)C(C)C)C(C)C | – | 7.8% | 0.5% | – |
| CNCC(=O)N[C@@H](CCCN=C(N)N)C(=O)N[C@H](C(=O)N[C@@H](Cc1ccccc1)C(=O)N[C@H](C(=O)N[C@@H](Cc1c[nH]cn1)C(=O)N1CCC[C@H]1C(=O)N[C@@H](Cc1ccccc1)C(=O)O)C(C)C)C(C)C | – | – | – | Activity (Rattus norvegicus [4]): 8.1%; Activity (Oryctolagus cuniculus [5]): 9.8% |

The next lines start with results.

| Activity [2] | SMILES | Activity (Oryctolagus cuniculus [1]) | Activity (Rattus norvegicus [3]) | other results |
| --- | --- | --- | --- | --- |
| 1.5% | CNCC(=O)N[C@@H](CCCN=C(N)N)C(=O)N[C@H](C(=O)N[C@@H](Cc1cc([N+](=O)[O-])c(O)c([N+](=O)[O-])c1)C(=O)N[C@H](C(=O)N[C@@H](Cc1c[nH]cn1)C(=O)N1CCC[C@@H]1C(=O)N[C@@H](Cc1ccccc1)C(=O)O)C(C)C)C(C)C | – | – | – |
| 18% | CNCC(=O)N[C@@H](CCCN=C(N)N)C(=O)N[C@H](C(=O)N[C@@H](Cc1ccccc1)C(=O)N[C@H](C(=O)N[C@@H](Cc1c[nH]cn1)C(=O)N1CCC[C@@H]1C(=O)N[C@@H](Cc1ccccc1)C(=O)O)C(C)C)C(C)C | – | – | – |
| 0.5% | CNCC(=O)N[C@@H](CCCN=C(N)N)C(=O)N[C@H](C(=O)N[C@@H](Cc1ccc(S)cc1)C(=O)N[C@H](C(=O)N[C@@H](Cc1c[nH]cn1)C(=O)N1CCC[C@@H]1C(=O)N[C@@H](Cc1ccccc1)C(=O)O)C(C)C)C(C)C | – | – | – |
| 100% | CNCC(=O)N[C@@H](CCCN=C(N)N)C(=O)N[C@H](C(=O)N[C@@H](Cc1ccc(O)cc1)C(=O)N[C@H](C(=O)N[C@@H](Cc1c[nH]cn1)C(=O)N1CCC[C@@H]1C(=O)N[C@@H](Cc1ccccc1)C(=O)O)C(C)C)C(C)C (H-[Sar]RVYVH[dP]F-OH) | – | – | – |
| 0% | CNCC(=O)N[C@@H](CCCN=C(N)N)C(=O)N[C@H](C(=O)N[C@@H](Cc1ccc(S(=O)(=O)O)cc1)C(=O)N[C@H](C(=O)N[C@@H](Cc1c[nH]cn1)C(=O)N1CCC[C@@H]1C(=O)N[C@@H](Cc1ccccc1)C(=O)O)C(C)C)C(C)C | – | – | – |
| 16% | CNCC(=O)N[C@@H](CCCN=C(N)N)C(=O)N[C@H](C(=O)N[C@@H](Cc1cc(I)c(N)c(I)c1)C(=O)N[C@H](C(=O)N[C@@H](Cc1c[nH]cn1)C(=O)N1CCC[C@@H]1C(=O)N[C@@H](Cc1ccccc1)C(=O)O)C(C)C)C(C)C | – | – | – |
| 3.8% | CNCC(=O)N[C@@H](CCCN=C(N)N)C(=O)N[C@H](C(=O)N[C@@H](Cc1ccc(S(N)(=O)=O)cc1)C(=O)N[C@H](C(=O)N[C@@H](Cc1c[nH]cn1)C(=O)N1CCC[C@@H]1C(=O)N[C@@H](Cc1ccccc1)C(=O)O)C(C)C)C(C)C | – | – | – |
| 1.5% | CNCC(=O)N[C@@H](CCCN=C(N)N)C(=O)N[C@H](C(=O)N[C@@H](Cc1ccc([N+](=O)[O-])cc1)C(=O)N[C@H](C(=O)N[C@@H](Cc1c[nH]cn1)C(=O)N1CCC[C@@H]1C(=O)N[C@@H](Cc1ccccc1)C(=O)O)C(C)C)C(C)C | – | – | – |
| 28% | CNCC(=O)N[C@@H](CCCN=C(N)N)C(=O)N[C@H](C(=O)N[C@@H](Cc1ccc(N)cc1)C(=O)N[C@H](C(=O)N[C@@H](Cc1c[nH]cn1)C(=O)N1CCC[C@@H]1C(=O)N[C@@H](Cc1ccccc1)C(=O)O)C(C)C)C(C)C | – | – | – |
| 28% | CNCC(=O)N[C@@H](CCCN=C(N)N)C(=O)N[C@H](C(=O)N[C@@H](Cc1cc(Cl)c(O)c(Cl)c1)C(=O)N[C@H](C(=O)N[C@@H](Cc1c[nH]cn1)C(=O)N1CCC[C@@H]1C(=O)N[C@@H](Cc1ccccc1)C(=O)O)C(C)C)C(C)C | – | – | – |
| 2.6% | CNCC(=O)N[C@@H](CCCN=C(N)N)C(=O)N[C@H](C(=O)N[C@@H](Cc1ccc(N=[N+]=[N-])cc1)C(=O)N[C@H](C(=O)N[C@@H](Cc1c[nH]cn1)C(=O)N1CCC[C@@H]1C(=O)N[C@@H](Cc1ccccc1)C(=O)O)C(C)C)C(C)C | – | – | – |
| 61% | CNCC(=O)N[C@@H](CCCN=C(N)N)C(=O)N[C@H](C(=O)N[C@@H](Cc1ccc(O)c(N=[N+]=[N-])c1)C(=O)N[C@H](C(=O)N[C@@H](Cc1c[nH]cn1)C(=O)N1CCC[C@@H]1C(=O)N[C@@H](Cc1ccccc1)C(=O)O)C(C)C)C(C)C | – | – | – |
| 87% | CNCC(=O)N[C@@H](CCCN=C(N)N)C(=O)N[C@H](C(=O)N[C@@H](Cc1ccc(O)c(Cl)c1)C(=O)N[C@H](C(=O)N[C@@H](Cc1c[nH]cn1)C(=O)N1CCC[C@@H]1C(=O)N[C@@H](Cc1ccccc1)C(=O)O)C(C)C)C(C)C | – | – | – |
| 132% | CNCC(=O)N[C@@H](CCCN=C(N)N)C(=O)N[C@H](C(=O)N[C@@H](Cc1ccc(O)c(N)c1)C(=O)N[C@H](C(=O)N[C@@H](Cc1c[nH]cn1)C(=O)N1CCC[C@@H]1C(=O)N[C@@H](Cc1ccccc1)C(=O)O)C(C)C)C(C)C | – | – | – |
| 75% | CNCC(=O)N[C@@H](CCCN=C(N)N)C(=O)N[C@H](C(=O)N[C@@H](Cc1ccc(O)c([N+](=O)[O-])c1)C(=O)N[C@H](C(=O)N[C@@H](Cc1c[nH]cn1)C(=O)N1CCC[C@@H]1C(=O)N[C@@H](Cc1ccccc1)C(=O)O)C(C)C)C(C)C | – | – | – |
